The values that follow come from ChEMBL document CHEMBL2429831, “Synthesis, antitubercular and anticancer activity of new Baylis-Hillman adduct-derived N-cinnamyl-substituted isatin derivatives” (Med Chem Res, 2013).

For one data set, the system named is CHO. In words: Cytotoxicity against CHO cells assessed as cell viability at 0.0000001 to 1 mM after 16 hrs by MTT assay. It is filed as cell-based, Cricetulus griseus. Particulars: chinese hamster. The essentials:
(§1)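 Cells seeded and incubated overnight at 37 °C in a CO2 incubator, then exposed to 1 mM, 100 μM, 100 nM and 100 pM (final) for 16 h at 37 °C, 5 % CO2. Medium removed, MTT (1 mg/mL in medium) added for 5 h, formazan dissolved in DMSO, absorbance read at 570 nm. Viability relative to 0.1 % DMSO solvent control (100 %). Triplicates, means.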
In general terms: Tetrazolium assays rely on reduction of a dye to a coloured formazan, in cell work by metabolically active cells.

A further data set deals with COLO 205. In words: Cytotoxicity against human COLO205 cells assessed as cell viability at 0.0000001 to 1 mM after 16 hrs by MTT assay. The class given is functional, cell-based. The essentials:
as §1

Another data set concerns SUP-T1. The data set is described as follows: Cytotoxicity against human SupT1 cells assessed as cell viability at 0.0000001 to 1 mM after 16 hrs by MTT assay. It is filed as functional. The essentials:
as §1

The subject of another data set is C6. In words: Cytotoxicity against rat C6 cells assessed as cell viability at 0.0000001 to 1 mM after 16 hrs by MTT assay. It is filed as functional. The essentials: as §1
The subject of data set [1] is Mycobacterium tuberculosis. In words: Antitubercular activity against Mycobacterium tuberculosis H37Rv ATCC 27294 assessed as growth inhibition after 28 days by agar dilution method. The class given is functional. The following applies: H37Rv ATCC 27294, 672 h. The essentials: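 Agar dilution in Middlebrook 7H11 with 10 % OADC, duplicate plates; compounds dissolved in DMSO and diluted twofold to give ten serial dilutions. Inoculum grown on 7H11/OADC slants, adjusted to 1 mg/mL wet weight in 0.05 % Tween 80 saline, diluted 10−2 (~10^7 cfu/mL); 5 μL spotted. Incubated at 37 °C, read at 28 days; MIC = lowest concentration completely inhibiting growth.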
For orientation: Agar dilution tests growth on a series of plates holding different concentrations.

≈ marks a conversion by molar mass, not a printed value. Calls of active or inactive are those of the source. The rule behind the calls is not given here.

As a reminder, the MIC is the lowest concentration that inhibits growth of the organism. On to `COC(=O)/C(=C/c1ccc([N+](=O)[O-])cc1)CN1C(=O)C(=O)c2cc(Cl)ccc21`, for which, in the data set on CHO, the Activity result was “Toxic”. Also, the result in the data set with COLO 205, in the data set with SUP-T1 and in the data set with C6 was Active. Moreover, the MIC in data set [1] came to 1.56 µg/mL (≈ 3.89 µM).
Turning to `COC(=O)/C(=C/c1ccccc1)CN1C(=O)C(=O)c2cc(Cl)ccc21`, in the data set with CHO, the Activity result is listed as “Toxic”. The result with COLO 205, in the data set on SUP-T1 and with C6 was Active. Also, the MIC in data set [1] is 12.5 µg/mL (≈ 35.1 µM).
Take `COC(=O)/C(=C/c1ccccc1)CN1C(=O)C(=O)c2cc(F)ccc21`: the Activity result with CHO is reported as “Toxic”. Also, the result in the data set with COLO 205, with SUP-T1 and in the data set on C6 was Active. Besides, the MIC in data set [1] was found to be 12.5 µg/mL (≈ 36.8 µM).
Turning to `COC(=O)/C(=C/c1ccc(Br)cc1)CN1C(=O)C(=O)c2cc(F)ccc21`, the Activity result with CHO was “Toxic”. Moreover, the outcome in the data set on COLO 205, with SUP-T1 and in the data set on C6 was Active. Further, in data set [1], the minimum inhibitory concentration (MIC) was found to be 6.25 µg/mL (≈ 14.9 µM).
As for `COC(=O)/C(=C/c1ccc([N+](=O)[O-])cc1)CN1C(=O)C(=O)c2cc(Br)ccc21`, the Activity entry in the data set on CHO is on record as “Non-toxic”; with SUP-T1 it was less than 20%; with C6, less than 20%. Besides, the outcome with COLO 205 was Active. In addition, the MIC in data set [1] was 1.56 µg/mL (≈ 3.5 µM).
As for `COC(=O)/C(=C/c1ccc([N+](=O)[O-])cc1)CN1C(=O)C(=O)c2ccccc21`, the Activity entry in the data set on CHO was “Toxic”. Moreover, the outcome in the data set with COLO 205, in the data set on SUP-T1 and in the data set with C6 was Active. The MIC in data set [1] is 6.25 µg/mL (≈ 17.1 µM).
For the molecule `COC(=O)/C(=C/c1ccc(Br)cc1)CN1C(=O)C(=O)c2cc(Br)ccc21`, in the data set on CHO, the Activity entry was “Toxic”. Besides, the result in the data set with COLO 205, in the data set on SUP-T1 and with C6 was Active. The MIC in data set [1] came out at 12.5 µg/mL (≈ 26.1 µM).
Take `COC(=O)/C(=C/c1ccc([N+](=O)[O-])cc1)CN1C(=O)C(=O)c2cc(F)ccc21`: in the data set on CHO, the Activity result is given as “Toxic”. Also, the result in the data set with COLO 205, in the data set with SUP-T1 and in the data set on C6 was Active. In data set [1], the MIC was 1.56 µg/mL (≈ 4.06 µM).
Take `COC(=O)/C(=C/c1ccc(Br)cc1)CN1C(=O)C(=O)c2cc(Cl)ccc21`: the Activity entry with CHO was “Toxic”. In addition, the result with COLO 205, in the data set with SUP-T1 and in the data set on C6 was Active. Moreover, in data set [1], the MIC stood at 6.25 µg/mL (≈ 14.4 µM).
`COC(=O)/C(=C/c1ccccc1)CN1C(=O)C(=O)c2cc(Br)ccc21`: the Activity entry with CHO is reported as “Toxic”. Moreover, the outcome in the data set on COLO 205, in the data set with SUP-T1 and with C6 was Active. For the same molecule, the MIC in data set [1] came out at 12.5 µg/mL (≈ 31.2 µM).
Turning to `COC(=O)/C(=C/c1ccccc1)CN1C(=O)C(=O)c2ccccc21`, in the data set on CHO, the Activity entry is “Toxic”. In addition, the outcome with COLO 205, in the data set with SUP-T1 and in the data set on C6 was Active. The minimal inhibitory concentration (MIC) in data set [1] turned out to be 25 µg/mL (≈ 77.8 µM).
Take `NC(=O)c1cnccn1` [PYRAZINAMIDE]: the MIC in data set [1] stood at 50.8 µg/mL (≈ 412 µM).
With `COC(=O)/C(=C/c1ccc(Br)cc1)CN1C(=O)C(=O)c2ccccc21`, in the data set on CHO, the Activity entry was “Toxic”. For the same molecule, the outcome in the data set with COLO 205, with SUP-T1 and in the data set with C6 was Active. The MIC in data set [1] amounted to 25 µg/mL (≈ 62.5 µM).
As to `NNC(=O)c1ccncc1` [ISONIAZID], the MIC in data set [1] was 0.36 µg/mL (≈ 2.63 µM).
The same measure, in the same setting: to `CC[C@@H](CO)NCCN[C@@H](CC)CO` [ETHAMBUTOL] belongs 7.64 µg/mL (≈ 37.4 µM).
For `CO[C@H]1/C=C/O[C@@]2(C)Oc3c(C)c(O)c4c(O)c(c(/C=N/N5CCN(C)CC5)c(O)c4c3C2=O)NC(=O)/C(C)=C\C=C\[C@H](C)[C@H](O)[C@@H](C)[C@@H](O)[C@@H](C)[C@H](OC(C)=O)[C@@H]1C` [RIFAMPIN], the MIC in data set [1] turned out to be 0.1 µg/mL (≈ 0.122 µM).
